ChEMBL document CHEMBL1671676, “In vitro activity of nemonoxacin, a novel nonfluorinated quinolone, against 2,440 clinical isolates” (2009)
≈ marks a conversion by molar mass, not a printed value.

Assays:
Format in all cases: functional
Acinetobacter baumannii [1] = test: Antibacterial activity against Acinetobacter baumannii assessed as percent cumulative susceptible isolates at minimum inhibitory concentration of 16 ug/ml by CLSI broth microdilution method; design: scale not given: the % may be the effect or the level left
Streptococcus pneumoniae [2] = test: Antibacterial activity against Streptococcus pneumoniae assessed as percent cumulative susceptible isolates at minimum inhibitory concentration of 0.06 ug/ml by CLSI broth microdilution method; design: scale not given: the % may be the effect or the level left
Staphylococcus aureus [3] = test: Antibacterial activity against methicillin-susceptible Staphylococcus aureus assessed as percent cumulative susceptible isolates at minimum inhibitory concentration of 32 ug/ml by CLSI broth microdilution method; design: scale not given: the % may be the effect or the level left
How it was run: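 Clinical isolates tested by CLSI broth microdilution using 96-well panels of doubling drug dilutions in cation-adjusted Mueller-Hinton broth with 5% lysed horse blood. MIC was read from these panels. Panel quality control used CLSI ATCC strains, including S. pneumoniae 49619, S. aureus 29213, E. faecalis 29212 and E. coli 25922. Cumulative percentages of isolates were tabulated at each MIC.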

[4] = system: Staphylococcus epidermidis; test: Antibacterial activity against methicillin-susceptible Staphylococcus epidermidis assessed as percent cumulative susceptible isolates at minimum inhibitory concentration of […] by CLSI broth microdilution method; design: scale not given: the % may be the effect or the level left
Acinetobacter baumannii [5] = test: Antibacterial activity against Acinetobacter baumannii assessed as percent cumulative susceptible isolates at minimum inhibitory concentration of 1 ug/ml by CLSI broth microdilution method; design: scale not given: the % may be the effect or the level left
Staphylococcus aureus [6] = test: Antibacterial activity against methicillin-susceptible Staphylococcus aureus assessed as percent cumulative susceptible isolates at minimum inhibitory concentration of […] by CLSI broth microdilution method; design: scale not given: the % may be the effect or the level left
Klebsiella pneumoniae [7] = test: Antibacterial activity against Klebsiella pneumoniae assessed as percent cumulative susceptible isolates at minimum inhibitory concentration of 0.06 ug/ml by CLSI broth microdilution method; design: scale not given: the % may be the effect or the level left
Staphylococcus aureus [8] = test: Antibacterial activity against methicillin-susceptible Staphylococcus aureus assessed as percent cumulative susceptible isolates at minimum inhibitory concentration of 1 ug/ml by CLSI broth microdilution method; design: scale not given: the % may be the effect or the level left
Enterococcus faecalis [9] = test: Antibacterial activity against Enterococcus faecalis assessed as percent cumulative susceptible isolates at minimum inhibitory concentration of […] by CLSI broth microdilution method; design: scale not given: the % may be the effect or the level left
Pseudomonas aeruginosa [10] = test: Antibacterial activity against Pseudomonas aeruginosa assessed as percent cumulative susceptible isolates at minimum inhibitory concentration of 1 ug/ml by CLSI broth microdilution method; design: scale not given: the % may be the effect or the level left
[11] = system: Stenotrophomonas maltophilia; test: Antibacterial activity against Stenotrophomonas maltophilia assessed as percent cumulative susceptible isolates at minimum inhibitory concentration of 4 ug/ml by CLSI broth microdilution method; design: scale not given: the % may be the effect or the level left
Enterococcus faecalis [12] = test: Antibacterial activity against Enterococcus faecalis assessed as percent cumulative susceptible isolates at minimum inhibitory concentration of 2 ug/ml by CLSI broth microdilution method; design: scale not given: the % may be the effect or the level left
Pseudomonas aeruginosa [13] = test: Antibacterial activity against Pseudomonas aeruginosa assessed as percent cumulative susceptible isolates at minimum inhibitory concentration of 0.5 ug/ml by CLSI broth microdilution method; design: scale not given: the % may be the effect or the level left
Escherichia coli [14] = test: Antibacterial activity against Escherichia coli assessed as percent cumulative susceptible isolates at minimum inhibitory concentration of 4 ug/ml by CLSI broth microdilution method; design: scale not given: the % may be the effect or the level left
Klebsiella oxytoca = test: Antibacterial activity against Klebsiella oxytoca assessed as percent cumulative susceptible isolates at minimum inhibitory concentration of […] by CLSI broth microdilution method; design: scale not given: the % may be the effect or the level left
Klebsiella pneumoniae [15] = test: Antibacterial activity against Klebsiella pneumoniae assessed as percent cumulative susceptible isolates at minimum inhibitory concentration of 4 ug/ml by CLSI broth microdilution method; design: scale not given: the % may be the effect or the level left
Enterococcus faecalis [16] = test: Antibacterial activity against Enterococcus faecalis assessed as percent cumulative susceptible isolates at minimum inhibitory concentration of 1 ug/ml by CLSI broth microdilution method; design: scale not given: the % may be the effect or the level left
Streptococcus pneumoniae [17] = test: Antibacterial activity against Streptococcus pneumoniae assessed as percent cumulative susceptible isolates at minimum inhibitory concentration of […] by CLSI broth microdilution method; design: scale not given: the % may be the effect or the level left
Enterobacter cloacae [18] = test: Antibacterial activity against Enterobacter cloacae assessed as percent cumulative susceptible isolates at minimum inhibitory concentration of […] by CLSI broth microdilution method; design: scale not given: the % may be the effect or the level left
Escherichia coli [19] = test: Antibacterial activity against Escherichia coli assessed as percent cumulative susceptible isolates at minimum inhibitory concentration of 32 ug/ml by CLSI broth microdilution method; design: scale not given: the % may be the effect or the level left
Klebsiella pneumoniae [20] = test: Antibacterial activity against Klebsiella pneumoniae assessed as percent cumulative susceptible isolates at minimum inhibitory concentration of 2 ug/ml by CLSI broth microdilution method; design: scale not given: the % may be the effect or the level left
Proteus mirabilis [21] = test: Antibacterial activity against Proteus mirabilis assessed as percent cumulative susceptible isolates at minimum inhibitory concentration of 4 ug/ml by CLSI broth microdilution method; design: scale not given: the % may be the effect or the level left
Staphylococcus aureus [22] = test: Antibacterial activity against hospital-associated methicillin-resistant Staphylococcus aureus assessed as percent cumulative susceptible isolates at minimum inhibitory concentration of […] by CLSI broth microdilution method; design: scale not given: the % may be the effect or the level left
Klebsiella pneumoniae [23] = test: Antibacterial activity against Klebsiella pneumoniae assessed as percent cumulative susceptible isolates at minimum inhibitory concentration of 1 ug/ml by CLSI broth microdilution method; design: scale not given: the % may be the effect or the level left
Klebsiella pneumoniae [24] = test: Antibacterial activity against Klebsiella pneumoniae assessed as percent cumulative susceptible isolates at minimum inhibitory concentration of 0.5 ug/ml by CLSI broth microdilution method; design: scale not given: the % may be the effect or the level left
Pseudomonas aeruginosa [25] = test: Antibacterial activity against Pseudomonas aeruginosa assessed as percent cumulative susceptible isolates at minimum inhibitory concentration of […] by CLSI broth microdilution method; design: scale not given: the % may be the effect or the level left
Staphylococcus aureus [26] = test: Antibacterial activity against methicillin-susceptible Staphylococcus aureus assessed as percent cumulative susceptible isolates at minimum inhibitory concentration of 0.06 ug/ml by CLSI broth microdilution method; design: scale not given: the % may be the effect or the level left
Enterobacter cloacae [27] = test: Antibacterial activity against Enterobacter cloacae assessed as percent cumulative susceptible isolates at minimum inhibitory concentration of 4 ug/ml by CLSI broth microdilution method; design: scale not given: the % may be the effect or the level left
Streptococcus pneumoniae [28] = test: Antibacterial activity against penicillin-resistant Streptococcus pneumoniae assessed as percent cumulative susceptible isolates at minimum inhibitory concentration of […] by CLSI broth microdilution method; design: scale not given: the % may be the effect or the level left
Escherichia coli [29] = test: Antibacterial activity against Escherichia coli assessed as percent cumulative susceptible isolates at minimum inhibitory concentration of 0.5 ug/ml by CLSI broth microdilution method; design: scale not given: the % may be the effect or the level left
Staphylococcus aureus [30] = test: Antibacterial activity against methicillin-resistant Staphylococcus aureus by CLSI M7-A7 broth microdilution method
Staphylococcus aureus [31] = test: Antibacterial activity against Staphylococcus aureus by CLSI M7-A7 broth microdilution method
Enterococcus faecium [32] = test: Antibacterial activity against Enterococcus faecium assessed as percent cumulative susceptible isolates at minimum inhibitory concentration of 32 ug/ml by CLSI broth microdilution method; design: scale not given: the % may be the effect or the level left
Enterobacter cloacae [33] = test: Antibacterial activity against Enterobacter cloacae assessed as percent cumulative susceptible isolates at minimum inhibitory concentration of 32 ug/ml by CLSI broth microdilution method; design: scale not given: the % may be the effect or the level left
Staphylococcus aureus [34] = test: Antibacterial activity against methicillin-susceptible Staphylococcus aureus assessed as percent cumulative susceptible isolates at minimum inhibitory concentration of 4 ug/ml by CLSI broth microdilution method; design: scale not given: the % may be the effect or the level left
Enterococcus faecium [35] = test: Antibacterial activity against Enterococcus faecium assessed as percent cumulative susceptible isolates at minimum inhibitory concentration of 4 ug/ml by CLSI broth microdilution method; design: scale not given: the % may be the effect or the level left
Pseudomonas aeruginosa [36] = test: Antibacterial activity against Pseudomonas aeruginosa assessed as percent cumulative susceptible isolates at minimum inhibitory concentration of 2 ug/ml by CLSI broth microdilution method; design: scale not given: the % may be the effect or the level left
Proteus mirabilis [37] = test: Antibacterial activity against Proteus mirabilis assessed as percent cumulative susceptible isolates at minimum inhibitory concentration of 32 ug/ml by CLSI broth microdilution method; design: scale not given: the % may be the effect or the level left

| SMILES | Activity (Acinetobacter baumannii [1]) [%] | Activity (Streptococcus pneumoniae [2]) [%] | Activity (Staphylococcus aureus [3]) [%] | Activity [4] [%] | Activity (Acinetobacter baumannii [5]) [%] | Activity (Staphylococcus aureus [6]) [%] | Activity (Klebsiella pneumoniae [7]) [%] | Activity (Staphylococcus aureus [8]) [%] | Activity (Enterococcus faecalis [9]) [%] | Activity (Pseudomonas aeruginosa [10]) [%] | Activity [11] [%] | Activity (Enterococcus faecalis [12]) [%] | Activity (Pseudomonas aeruginosa [13]) [%] | Activity (Escherichia coli [14]) [%] | Activity (Klebsiella oxytoca) [%] | Activity (Klebsiella pneumoniae [15]) [%] | Activity (Enterococcus faecalis [16]) [%] | Activity (Streptococcus pneumoniae [17]) [%] | Activity (Enterobacter cloacae [18]) [%] | Activity (Escherichia coli [19]) [%] | also measured |
| --- | --- | --- | --- | --- | --- | --- | --- | --- | --- | --- | --- | --- | --- | --- | --- | --- | --- | --- | --- | --- | --- |
| C[C@H]1COc2c(N3CCN(C)CC3)c(F)cc3c(=O)c(C(=O)O)cn1c23.C[C@H]1COc2c(N3CCN(C)CC3)c(F)cc3c(=O)c(C(=O)O)cn1c23.O [LEVOFLOXACIN] | 100 | 0.5 | 100 | 53.5 | 93.3 | 81.8 | 69.8 | 91.4 | 2.5 | 59.9 | 84.6 | 67.9 | 42.3 | 75.6 | 100 | 96 | 35.8 | 10.2 | 90.3 | 100 | Activity (Klebsiella pneumoniae [20]): 93%; Activity (Proteus mirabilis [21]): 93.9%; Activity (Staphylococcus aureus [22]): 3%; Activity (Klebsiella pneumoniae [23]): 92.5%; Activity (Klebsiella pneumoniae [24]): 87.4%; Activity (Pseudomonas aeruginosa [25]): 10.2%; Activity (Staphylococcus aureus [26]): 0.5%; Activity (Enterobacter cloacae [27]): 97.2%; Activity (Streptococcus pneumoniae [28]): 3.1%; Activity (Escherichia coli [29]): 73.6%; MIC50 (Staphylococcus aureus [30]): ≥ 32 µg/mL; MIC (Staphylococcus aureus [31]): ≥ 2 µg/mL; MIC90 (Staphylococcus aureus [31]): 16 µg/mL; Activity (Enterococcus faecium [32]): 100%; Activity (Enterobacter cloacae [33]): 100%; Activity (Staphylococcus aureus [34]): 92%; Activity (Enterococcus faecium [35]): 28.9%; Activity (Pseudomonas aeruginosa [36]): 70.1%; Activity (Proteus mirabilis [37]): 100% |
| COc1c(N2C[C@@H](C)C[C@H](N)C2)ccc2c(=O)c(C(=O)O)cn(C3CC3)c12 [NEMONOXACIN] | 100 | 99.4 | 100 | 86 | 93.3 | 92.5 | 1.5 | 94.9 | 67.9 | 51.1 | 73.1 | 97.5 | 14.6 | 75.8 | 81.3 | 94 | 90.1 | 100 | 83.3 | 93.2 | Activity (Klebsiella pneumoniae [20]): 92%; Activity (Proteus mirabilis [21]): 81.8%; Activity (Staphylococcus aureus [22]): 4%; Activity (Klebsiella pneumoniae [23]): 86.9%; Activity (Klebsiella pneumoniae [24]): 77.9%; Activity (Pseudomonas aeruginosa [25]): 4.4%; Activity (Staphylococcus aureus [26]): 88.8%; Activity (Enterobacter cloacae [27]): 93.1%; Activity (Streptococcus pneumoniae [28]): 84.4%; Activity (Escherichia coli [29]): 72.5%; MIC50 (Staphylococcus aureus [30]): 4 µg/mL (≈ 10.8 µM); MIC (Staphylococcus aureus [31]): < 2 µg/mL; MIC90 (Staphylococcus aureus [31]): 0.06 µg/mL (≈ 0.162 µM); Activity (Enterococcus faecium [32]): 79%; Activity (Enterobacter cloacae [33]): 100%; Activity (Staphylococcus aureus [34]): 98.9%; Activity (Enterococcus faecium [35]): 42.1%; Activity (Pseudomonas aeruginosa [36]): 66.4%; Activity (Proteus mirabilis [37]): 93.9% |
